HIV Env fusion – inhibitors of HIV-1 Env-driven cell-cell fusion, primary screen, HeLa-JRFL effector, CEM21 target cells, luciferase | inhibition, % at 12.3 µM | 1.1% of 360,000 active;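 active means mean replicate inhibition score of at least 50 and every replicate individually at or above 50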;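 further: 0% = plate neutral controls and 100% = maraviroc near 300 nM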
FGF22 binding – binders of human FGF22 protein, primary screen, FGF22 synaptogenesis inhibitor project, biophysical, thermal shift, single point | Fibroblast growth factor 22 (Homo sapiens), Q9HCT0 | recombinant FGF22 thermal shift, SYPRO orange fluorescence; percent of sucrose octasulfate shift, DMSO zero | activity (Tm shift, normalised), % at 9.99 µM | 1.5% of 340,000 active;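 active means mean Tm shift, scaled 0 neutral to 100 positive control, at about 1.3% or above, every replicate too, limit read from the data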
rRNA inh HTS – reduced GFP signal of wild-type E. coli, primary screen, bacterial rRNA inhibitor project, GFP/RFP fluorescence, OD600, single point; 1.6% of 350,000 active; GFP signal change (wild-type ribosome), % (concentration not given with the values); E. coli WT GFP vs humanized-ribosome RFP mutants, 24 h; active compounds read low; DMSO median 0, no signal -100; AID 720706, 2013;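 active means significant combined selectivity score with lowered wild-type GFP, culture density cut under 30%, mutant RFP and density less affected; inactive means any of these conditions unmet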
PGC1a acetyl inh – inhibitors of PGC1a acetylation signal, primary screen, cell-based, U2OS, AlphaScreen, inhibitor mode. AlphaScreen anti-acetyl-lysine; with virally co-expressed GCN5 acetyltransferase. AID 651687, 2012. 0.17% of 350,000 active. inhibition, % at 15.6 µM;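 active means every replicate shows inhibition of at least 40%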;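 further: 0% = neutral control wells and 100% = positive control wells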
ERAP1 HTS inh – human ERAP1 aminopeptidase inhibitors, primary screen, biochemical, single point, plate reader; Endoplasmic reticulum aminopeptidase 1 (Homo sapiens), Q9NZ08; recombinant ERAP1, Leu-AMC fluorescence, 60 min; inhibition, % at 10.7 µM; 0.15% of 340,000 active;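 active means mean replicate inhibition of at least 30%, or all replicates individually reaching that 30% level; inactive means mean below 30% and not every replicate reaching it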;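 further: 0% = neutral control wells and 100% = L-leucinethiol positive control wells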
Cneo AK release – Cryptococcus neoformans cell lysis inducers, primary screen, AK release luminescence, single concentration; C. neoformans lysis, adenylate kinase release luminescence, 4 h; normalised: neutral wells 0, clomiphene wells 100; lysis activity, % at 15 µM; 0.2% of 360,000 active;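 active means mean lysis activity across replicates of at least 80%, whatever share of replicates individually reach that level; inactive means mean lysis activity below 80%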
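Assay system: log-phase C. neoformans yeast / Quantity: yeast cell density of 5 × 10^6 cells/mL / Medium: fresh YPD growth medium / Compound: single dose / Timing: static 4 h at 37 °C with compound, 1 h detection / Measured by: adenylate kinase release luminescence / Read-out: lysis from increased AK signal / Benchmarks: Clomiphene as positive lysis control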
The depositor's hits bear a star; x = no result shown; [ ] = remark or other dose. Shown are actives, neighbours in structure and some others; about 3.5% of the full set was active somewhere.

SMILES | HIV Env fusion | FGF22 binding | rRNA inh HTS | PGC1a acetyl inh | ERAP1 HTS inh | Cneo AK release
CCOc1cc2c(cc1OCC)CN(C(=O)c1cccc(S(=O)(=O)N3CCCC3)c1)CC2 | -3 | 0 | -19* | -10 | -2 | 6
O=C(c1cc([N+](=O)[O-])cc([N+](=O)[O-])c1)N1CCCc2ccccc21 | 1 | 43* | 18 | -3 | -1 | x
COC(=O)c1ccccc1NC(=O)Cn1cnc2c1c(=O)n(C)c(=O)n2C | 9 | 0 | 13 | 5 | x | 0
Cc1ccc(S(=O)(=O)N2CC3(O)CN(C(=O)OC(C)C)N(C(=O)OC(C)C)CC3(OC(=O)NC3CCCC3)C2)cc1 (stereo unspecified) | 75* | 0 | 7 | -8 | 0 | -1
NC(=O)CCn1ccc2ccccc21 | 1 | 0 | 3 | -6 | 1 | 0
CCOc1ccc(Br)cc1S(=O)(=O)Nc1cccc(S(=O)(=O)Nc2ccccc2C(=O)O)c1 | x | x | -7 | x | -5 | -3
Oc1ccc(-c2nc3cnccn3c2Nc2ccc3c(c2)OCCO3)cc1 | 25 | 0 | -5 | 8 | -1 | -3
O=C(Nc1ccc(F)cc1)c1ccc(CSc2ccccc2)o1 | 19 | 0 | -52 | x | 4 | x
Cc1ccccc1C(=O)Nc1nnc(-c2ccncc2)o1 | -5 | 0 | -33* | 9 | -2 | x
O=C(Nc1cc(Cl)cc(Cl)c1)C(c1ccccc1)N1CCCCC1 (stereo unspecified) | 75* | x | x | x | x | x
CO[C@H]1CN(C)C(=O)c2ccc(NS(=O)(=O)c3cccc(F)c3)cc2OC[C@@H](C)NC[C@H]1C | -10[16.7 µM] | 0 | 1 | -17 | 0 | 1
CC(=O)OC(COC1C[C@@H]2CC[C@@]1(C)C2(C)C)C[N+]1(C)CCCCC1 (stereo partly specified) | -14 | 0 | -30 | 1 | 100* | x
CC=Cc1ccc2n(c1=O)C[C@H]1[C@H](CO)[C@@H](C(=O)N3CCc4ccccc4C3)N(C)[C@@H]21 (mixture of isomers) | x | x | -1 | x | -1 | x
COc1ccc(C2N(c3ccccc3)C(=O)C2(F)F)cc1OC (stereo unspecified) | -11 | 0 | -23* | -3 | 3 | -2
NNC(=O)c1ccc(COc2ccc3ccccc3c2)o1 | -4 | 0 | -25* | x | -1 | x
COc1cccc(C(=O)Nc2cccnc2)c1 | -23 | 0 | -2 | x | 1 | x
O=C(Oc1c(-c2ccccc2)c(=O)n2c3c(cccc13)CC2)c1ccc(F)cc1 | -1 | 0 | x | 2 | x | x
CCn1c(=S)sc2c(=O)n(CC(=O)Nc3ccccc3)c(C)nc21 | 9 | 0 | 3 | 0 | 0 | 6
C[C@H](NC(=O)C[C@H]1C[C@@H]2c3cc(NC(=O)NC4CCCC4)ccc3O[C@@H]2[C@H](CO)O1)c1ccccc1 | -8[16.7 µM] | 0 | 2 | -7 | -4 | 2
COc1ccc(CNC(=O)Cc2nn(C)c(=O)c3ccccc23)cc1 | x | x | x | 22 | x | x
Cc1cccc2cc(CN(CCCN(C)C)C(=S)NCCc3ccccc3)c(=O)[nH]c12 | -17 | 0 | -17* | -9 | 0 | 12
COc1ccc(NC(=O)C2CCC(=O)N2)cc1 (stereo unspecified) | -26 | x | x | x | x | 1
CNC[C@@H]1OCCCC[C@H](C)Oc2ccc(NC(=O)Nc3ccc(OC)cc3)cc2C(=O)N([C@@H](C)CO)C[C@H]1C | 1[16.7 µM] | x | 7 | -3 | x | x
CC(C)(C)c1ccc(-c2cc(NC(=O)Cc3c[nH]c4ccccc34)ccc2Nc2cccnc2)cc1 | 74* | 0 | 5 | x | 0 | x
c1ccc(-n2cc(CN3CCCC3)c(-c3ccc4c(c3)OCO4)n2)cc1 | -3 | 43* | 6 | -13 | 1 | -1
COC(=O)[C@]1(C)CCC[C@@]2(C)C3CC[C@@]4(C)C[C@]3(CCC21)CC(=O)N4 (stereo partly specified) | 15 | 0 | -28* | x | 0 | 0
CC(OC(=O)c1cccnc1Cl)C(=O)Nc1ccc2c(c1)OCCO2 (stereo unspecified) | 12 | 43* | 0 | x | -4 | x
CC1CCN(c2ccccc2NC(=S)NC(=O)c2cccs2)CC1 | x | x | x | 12 | x | x
